Laboratory results reported in ChEMBL document CHEMBL1938323, “Phenolic substances from Phagnalon rupestre protect against 2,4,6-trinitrochlorobenzene-induced contact hypersensitivity” (2011).
Active and inactive are the calls of the source. The calls are words filed in the database; no cut-off is given here.

Assays:
Mus musculus [1] = organism: Mus musculus; experiment: Antihypersensitivity activity against TNCB-induced acute contact hypersensitivity in BALB/c mouse ear assessed as inhibition of neutrophil infiltration by measuring MPO activity at 0.5 mg/ear measured after 72 hrs relative to control; type: functional
In short: (§1)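 Female BALB/c mice were challenged on both ears with 10 μL 1% TNCB in acetone. Test compounds (0.5 mg/ear in EtOH–H2O 8:2) or dexamethasone (0.025 mg/ear in acetone) were applied topically at 30 min, 24 h and 48 h. Ear tissue was taken at 24 or 72 h and homogenized in phosphate buffer with 0.5% HTAB. MPO was read by TMB/H2O2, 3 min at 37 °C, A630. n ≥5 ear samples.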

Mus musculus [2] = organism: Mus musculus; experiment: Antihypersensitivity activity against TNCB-induced contact hypersensitivity in BALB/c mouse ear assessed as decrease IL1-beta levels at 0.5 mg/ear measured at 24 hrs by ELISA relative to control; type: functional
In short: (§2)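 Acute CHS: female BALB/c mice challenged with 1% TNCB (10 μL/ear). Topical treatment at 30 min, 24 h and 48 h: compounds 0.5 mg/ear, dexamethasone 0.025 mg/ear. Ears collected at 24 and 72 h and homogenized. Cytokines measured by ELISA in triplicate and expressed as pg/mL. n ≥4 animals; Dunnett's test versus control.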

Mus musculus [3] = organism: Mus musculus; experiment: Antihypersensitivity activity against TNCB-induced contact hypersensitivity in BALB/c mouse ear assessed as decrease IL2 levels at 0.5 mg/ear measured after 72 hrs by ELISA relative to 24 hrs; type: functional; in short: as §2
Mus musculus [4] = organism: Mus musculus; experiment: Antihypersensitivity activity against TNCB-induced contact hypersensitivity in BALB/c mouse ear assessed as decrease IL1-beta levels at 0.5 mg/ear measured at 72 hrs by ELISA relative to control; type: functional; in short: as §2
RAW264.7 [5] = experiment: Antiinflammatory activity in mouse RAW264.7 cells assessed as inhibition of LPS-induced MMP9 expression at 50 uM by Western blotting relative to control; type: functional
In short: (§3)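 RAW 264.7 cells were plated at 2×10^5 cells/mL and switched to DMEM with 0.5% FBS when subconfluent. They were pretreated 1 h with compound (25, 50, 100 μM) or PBS vehicle, then given LPS 1 μg/mL. Cells were lysed after 24 h. MMP-9 was measured by Western blot, normalized to β-actin, with % inhibition versus control. Three experiments.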

Mus musculus [6] = experiment: Antihypersensitivity against TNCB-induced contact hypersensitivity in BALB/c mouse ear assessed as inhibition of edema at 0.5 mg/ear applied […] after 30 mins, 24 hrs and 48 hrs of TNCB challenge measured after 24 hrs relative to control; type: functional
In short: (§4)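 Female BALB/c mice (7–9 weeks) challenged on each ear with 10 μL 1% TNCB in acetone six days after sensitization. Compounds given at 0.5 mg/ear in EtOH–H2O 8:2 at 30 min, 24 h and 48 h. Ear thickness measured by micrometer at 24 and 72 h. Edema is inflamed minus naive thickness; inhibition versus control. Dunnett's test.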

RAW264.7 [7] = experiment: Antiinflammatory activity in mouse RAW264.7 cells assessed as inhibition of LPS-induced MMP9 expression at 100 uM by Western blotting relative to control; type: functional; in short: as §3
Mus musculus [8] = organism: Mus musculus; experiment: Antihypersensitivity activity against TNCB-induced contact hypersensitivity in BALB/c mouse ear assessed as decrease IL4 levels at 0.5 mg/ear measured after 24 to 72 hrs by ELISA; type: functional, organism-based; in short: as §2
RAW264.7 [9] = experiment: Antiinflammatory activity in mouse RAW264.7 cells assessed as inhibition of LPS-induced MMP9 expression at 25 uM by Western blotting relative to control; type: functional; in short: as §3
Mus musculus [10] = experiment: Antihypersensitivity against TNCB-induced contact hypersensitivity in BALB/c mouse ear assessed as inhibition of edema at 0.5 mg/ear applied tropically after 30 mins, 24 hrs and 48 hrs of TNCB challenge measured after 72 hrs relative to control; type: functional; in short: as §4
RAW264.7 [11] = experiment: Antiinflammatory activity in mouse RAW264.7 cells assessed as inhibition of LPS-induced MMP9 expression by Western blotting; type: functional, cell-based; in short: as §3
Mus musculus [12] = experiment: Antihypersensitivity activity against TNCB-induced atopic dermatitis in BALB/c mouse ear assessed as inhibition of ear thickness at 0.5 mg/ear applied topically three times per week 30 min TNCB post challenge measured on day 11 onwards; type: functional
In short: (§5)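 BALB/c mice sensitized with 10 μL 0.3% TNCB in acetone on both inner ears at day −7, then re-challenged at the same site three times per week over days 0–21. Ear thickness measured by digital micrometer. Edema is the difference between naive and inflamed ear thickness. Inhibition calculated relative to the control group.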

Mus musculus [13] = organism: Mus musculus; experiment: Antihypersensitivity activity against TNCB-induced contact hypersensitivity in BALB/c mouse ear assessed as decreased COX2 expression at 0.5 mg/ear after at 24 hrs by Western blotting relative to control; type: functional
Mus musculus [14] = organism: Mus musculus; experiment: Antihypersensitivity activity against TNCB-induced contact hypersensitivity in BALB/c mouse ear assessed as inhibition of MMP9 production at 0.5 mg/ear measured at 24 hrs by Western blot analysis relative to control; type: functional
Mus musculus [15] = organism: Mus musculus; experiment: Antihypersensitivity activity against TNCB-induced contact hypersensitivity in BALB/c mouse ear assessed as decrease TNFalpha levels at 0.5 mg/ear measured at 24 hrs by ELISA relative to control; type: functional; in short: as §2
Mus musculus [16] = organism: Mus musculus; experiment: Antihypersensitivity activity against TNCB-induced contact hypersensitivity in BALB/c mouse ear assessed as decreased COX2 expression at 0.5 mg/ear after at 72 hrs by Western blotting relative to control; type: functional
Mus musculus [17] = organism: Mus musculus; experiment: Antihypersensitivity activity against TNCB-induced acute contact hypersensitivity in BALB/c mouse ear assessed as inhibition of neutrophil infiltration by measuring MPO activity at 0.5 mg/ear measured after 22 days of repeated application of TNCB relative to control; type: functional
In short: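 Repeated-challenge protocol in BALB/c mice: sensitized with 10 μL 0.3% TNCB in acetone on both inner ears at day −7, then 0.3% TNCB three times weekly over days 0–21. Ears were excised on day 22 and homogenized in 0.5% HTAB phosphate buffer. MPO was read by TMB/H2O2, 3 min at 37 °C, A630. n ≥5 ear samples.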

[18] = Inhibition of NF-kappaB activation
Mus musculus [19] = organism: Mus musculus; experiment: Antihypersensitivity activity against TNCB-induced acute contact hypersensitivity in BALB/c mouse ear assessed as inhibition of neutrophil infiltration by measuring MPO activity at 0.5 mg/ear measured after 24 hrs relative to control; type: functional; in short: as §1
Mus musculus [20] = experiment: Antihypersensitivity activity against TNCB-induced atopic dermatitis in BALB/c mouse ear assessed as inhibition of ear thickness at 0.5 mg/ear applied topically three times per week 30 min TNCB post challenge measured on day 7 onwards; type: functional; in short: as §5
Mus musculus [21] = organism: Mus musculus; experiment: Antihypersensitivity activity against TNCB-induced contact hypersensitivity in BALB/c mouse ear assessed as decreased COX2 expression at 0.025 mg/ear after at 72 hrs by Western blotting relative to control; type: functional
Mus musculus [22] = experiment: Antihypersensitivity activity against TNCB-induced atopic dermatitis in BALB/c mouse ear assessed as inhibition of ear thickness at 0.025 mg/ear applied topically three times per week 30 min TNCB post challenge measured up to 25 days; type: functional, organism-based; details: in the assay text read “up to 21 days” for “up to 25 days”; in short: as §5
Mus musculus [23] = experiment: Antihypersensitivity against TNCB-induced contact hypersensitivity in BALB/c mouse ear assessed as inhibition of edema at 0.025 mg/ear applied […] after 30 mins, 24 hrs and 48 hrs of TNCB challenge measured after 72 hrs relative to control; type: functional
In short: (§6)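 Female BALB/c mice, 7–9 weeks old, were challenged with 10 μL 1% TNCB in acetone per ear. Dexamethasone (20 μL, in acetone) was applied topically to both ears at 30 min, 24 h and 48 h after challenge. Thickness was taken by digital micrometer at 24 h or 72 h; edema is inflamed minus naive ear, with inhibition relative to control. Reported as mean ± SEM, ≥6 animals, Dunnett's test.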

Mus musculus [24] = organism: Mus musculus; experiment: Antihypersensitivity activity against TNCB-induced acute contact hypersensitivity in BALB/c mouse ear assessed as inhibition of neutrophil infiltration by measuring MPO activity at 0.025 mg/ear measured after 24 to 72 hrs relative to control; type: functional; in short: as §1
Mus musculus [25] = organism: Mus musculus; experiment: Antihypersensitivity activity against TNCB-induced contact hypersensitivity in BALB/c mouse ear assessed as decreased COX2 expression at 0.025 mg/ear after at 24 hrs by Western blotting relative to control; type: functional
Mus musculus [26] = organism: Mus musculus; experiment: Antihypersensitivity activity against TNCB-induced acute contact hypersensitivity in BALB/c mouse ear assessed as inhibition of neutrophil infiltration by measuring MPO activity at 0.025 mg/ear measured after 22 days of repeated application of TNCB relative to control; type: functional
In short: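 Female BALB/c mice were sensitized with 10 μL 0.3% TNCB in acetone on both inner ear surfaces, then painted with 0.3% TNCB three times weekly through days 0–21. On day 22 ears were homogenized in 50 mM PBS with 0.5% HTAB. Supernatant was read with H2O2 and tetramethylbenzidine, 3 min at 37 °C, acid-stopped, A630. Reported as mean ± SEM of ≥5 ear samples.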

Mus musculus [27] = organism: Mus musculus; experiment: Antihypersensitivity activity against TNCB-induced contact hypersensitivity in BALB/c mouse ear assessed as inhibition of MMP9 production at 0.025 mg/ear measured at 24 hrs by ELISA relative to control
Mus musculus [28] = organism: Mus musculus; experiment: Antihypersensitivity activity against TNCB-induced contact hypersensitivity in BALB/c mouse ear assessed as inhibition of MMP9 production at 0.025 mg/ear measured at 72 hrs by Western blot analysis relative to control; type: functional
Mus musculus [29] = experiment: Antihypersensitivity against TNCB-induced contact hypersensitivity in BALB/c mouse ear assessed as inhibition of edema at 0.025 mg/ear applied […] after 30 mins, 24 hrs and 48 hrs of TNCB challenge measured after 24 hrs relative to control; type: functional; in short: as §6
Mus musculus [30] = organism: Mus musculus; experiment: Antihypersensitivity activity against TNCB-induced contact hypersensitivity in BALB/c mouse ear assessed as decrease cytokines levels at 0.025 mg/ear measured at 24 hrs by ELISA relative to control; type: functional; in short: as §2

SMILES	inhibition (INH) (Mus musculus [2])	fold change (FC) (Mus musculus [3])	inhibition (INH) (Mus musculus [4])	inhibition at 50 µM (RAW264.7 [5])	inhibition (INH) (Mus musculus [6])	inhibition at 100 µM (RAW264.7 [7])	inhibition (Mus musculus [8])	inhibition at 25 µM (RAW264.7 [9])	inhibition (RAW264.7 [11])	inhibition (INH) (Mus musculus [13])	inhibition (INH) (Mus musculus [14])	inhibition (INH) (Mus musculus [15])	inhibition (INH) (Mus musculus [16])	other results
CC(C)=CCc1cc(O)ccc1O[C@@H]1O[C@H](CO)[C@@H](O)[C@H](O)[C@H]1O	>50%	2	60%	72%	53%	86%	inactive	10%	Dose-dependent effect	–	–	–	–	inhibition (INH) (Mus musculus [1]): 43%; inhibition (INH) (Mus musculus [10]): 50%; inhibition (INH) (Mus musculus [12]): 30%
COC(=O)[C@]1(O)C[C@@H](OC(=O)/C=C/c2ccc(O)c(O)c2)[C@@H](O)[C@H](OC(=O)/C=C/c2ccc(O)c(O)c2)C1	>50%	2	60%	85%	45%	90%	inactive	26%	Dose-dependent effect	49%	41%	39%	29%	–
O=C(/C=C/c1ccc(O)c(O)c1)O[C@@H]1C[C@](O)(C(=O)O)C[C@@H](OC(=O)/C=C/c2ccc(O)c(O)c2)[C@H]1O (relative stereo)	>50%	2	–	42%	50%	97%	inactive	20%	Dose-dependent effect	44%	66%	53%	20%	inhibition (INH) (Mus musculus [17]): 44%; inhibition [18]: Active; inhibition (INH) (Mus musculus [19]): 20%; inhibition (INH) (Mus musculus [20]): > 40%
C[C@@H]1C[C@H]2[C@@H]3CCC4=CC(=O)C=C[C@]4(C)[C@@]3(F)[C@@H](O)C[C@]2(C)[C@@]1(O)C(=O)CO [DEXAMETHASONE]	–	–	–	–	–	–	–	–	–	–	–	–	–	inhibition (INH) (Mus musculus [21]): 43%; inhibition (Mus musculus [22]): Active; inhibition (INH) (Mus musculus [23]): 83%; inhibition (INH) (Mus musculus [24]): 65%; inhibition (INH) (Mus musculus [25]): 48%; inhibition (INH) (Mus musculus [26]): 78%; inhibition (INH) (Mus musculus [27]): 81%; inhibition (INH) (Mus musculus [28]): 69%; inhibition (INH) (Mus musculus [29]): 78%; inhibition (INH) (Mus musculus [30]): 50%
O=C(O[C@@H]1Cc2c(O)cc(O)cc2O[C@@H]1c1cc(O)c(O)c(O)c1)c1cc(O)c(O)c(O)c1 [EPIGALOCATECHIN GALLATE]	–	–	–	75%	–	90%	–	70%	–	–	–	–	–	–
